Most compounds without a hit are left out; they make up all but 3.7% or so of the library.
KCNQ1 pot: potentiates or activates the human KCNQ1 potassium channel; CHO-K1 KCNQ1, thallium flux FluxOR fluorescence; stronger effect = higher value; 0.35% of 310,000 active; P51787; AID 2648; B-score at 10 µM;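 active = fluorescence ratio B-score, a plate-corrected score, at least three library SD, with initial intensity B-score within 5 SD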
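assay system = CHO-K1 cells stably expressing KCNQ1 | medium = assay buffer, equal DMSO in all wells | timing = 37 °C overnight plating, 90-min dark dye load, 20-min compound pretreatment | measured by = kinetic FluxOR thallium fluorescence, 10-s 1-Hz baseline, 110-s post-stimulus read | measure = fluorescence change relative to baseline, converted to B score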
KCNK3 block: human KCNK3 channel inhibition, primary screen | O14649 | CHO-KCNK3 thallium flux, FluxOR fluorescence; stronger effect = lower value | B-score at 10 µM | 0.84% of 340,000 active | AID 602410;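 active = B-score under library mean minus 4 SD, starting fluorescence ratio at most library mean plus 5 SD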;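 also: more negative B-score means stronger inhibition of thallium flux through KCNK3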
hERG rescue: compounds protecting human hERG from proarrhythmic drug block; Q12809; CHO-hERG, FluxOR thallium flux, dofetilide IC70 present; activation (rescue from dofetilide block), less the hit threshold, % at 10 µM; 0.51% of 310,000 active;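 active = activation above the mean of controls blocked by dofetilide plus 5 SD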;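 also: thallium influx through hERG after potassium depolarization seen as dye fluorescence rise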
KCNK9 inh: inhibitors of human KCNK9 two-pore domain potassium channel; Q9NPC2; HEK293 KCNK9, FluxOR thallium flux fluorescence; stronger effect = lower value; B-score at 10 µM; 1.2% of 310,000 active; AID 488922;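 active = ratio B-score over 3 SD below the library mean, with starting fluorescence within 5 SD of its mean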;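 also: negative B-score means less thallium flux so channel inhibition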
KCNQ1 block: human KCNQ1 channel inhibition; P51787; CHO-K1 KCNQ1, FluxOR thallium flux fluorescence; stronger effect = higher value; B-score at 10 µM; 1.3% of 310,000 active;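 active = compounds whose thallium flux B-score, printed positive for inhibition, exceeds three library SD while starting fluorescence stays within three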;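 also: channel opened by potassium depolarization with thallium stimulus after 20 min compound exposure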
Kir21 inh: blocks the mouse Kir2.1 inward-rectifier potassium channel; B-score at 10 µM; 0.85% of 310,000 active; HEK293-Kir2.1, FluxOR thallium flux fluorescence; stronger effect = lower value; P35561;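 active = fluorescence ratio B-score at or below minus 3 SD of library scores, with starting-brightness B-score within 2 SD, cut at about -4.2 in these data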;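 also: channel flux triggered by added potassium and thallium sulfate stimulus; B-score of peak minus minimum fluorescence over baseline after thallium stimulus; more negative B-score means stronger Kir2.1 block with less thallium influx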
Target sequence (P35561 whole entry, looked up): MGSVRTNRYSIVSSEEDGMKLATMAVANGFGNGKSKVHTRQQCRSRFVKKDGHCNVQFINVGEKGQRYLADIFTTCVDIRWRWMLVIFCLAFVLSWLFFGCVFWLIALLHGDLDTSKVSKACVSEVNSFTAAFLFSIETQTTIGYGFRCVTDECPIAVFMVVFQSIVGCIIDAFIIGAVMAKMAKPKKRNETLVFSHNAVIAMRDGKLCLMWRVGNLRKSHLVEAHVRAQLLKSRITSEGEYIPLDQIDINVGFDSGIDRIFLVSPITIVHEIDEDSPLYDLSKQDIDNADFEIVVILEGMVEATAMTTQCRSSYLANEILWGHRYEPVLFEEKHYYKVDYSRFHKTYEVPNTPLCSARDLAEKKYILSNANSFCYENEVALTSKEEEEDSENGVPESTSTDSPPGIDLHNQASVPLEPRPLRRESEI
KCNQ1 inh valid: confirmation of human KCNQ1 potassium channel inhibitors; shares compounds with KCNQ1 block; inhibition, % at 10 µM; KCNQ1 cell line, FluxOR thallium flux fluorescence; 93% of 1,600 active;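 active = primary screen active, with duplicate mean exceeding buffer control mean plus 3 SD of buffer wells, cut at about 28% in these data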;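 also: 0% = buffer control ratio and 100% = XE991 inhibitor control ratio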
CHO KCNQ1 ctr: activity in parental CHO cells lacking KCNQ1 | parental CHO-K1, FluxOR thallium flux fluorescence ratio; stronger effect = lower value; zero means no signal rise above baseline | 21% of 1,600 active | shares compounds with KCNQ1 block | fluorescence ratio (Tl flux) at 10 µM;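 active = mean of duplicate thallium-flux fluorescence ratios in parental host cells more than 5 SD below the buffer control mean, cut at about 0.38 in these data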;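 also: ratio is peak minus minimum fluorescence divided by baseline fluorescence; actives read low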
KCNQ1 APC inh: blocks human KCNQ1 current in automated patch clamp | shares compounds with KCNQ1 block | KCNQ1-CHO cells | calls only at 10 µM | 20% of 490 active;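 active = KCNQ1 current drop exceeding 3 SD of negative control wells, seen in both duplicate runs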;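 also: steady state current during a 2 s step from -80 to +40 mV; negative values mean current inhibition and positive values mean potentiation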
KCNQ2 spec: rat KCNQ2 inhibition in KCNQ1 inhibitor specificity screen. shares compounds with KCNQ1 block. KCNQ2 cells, FluxOR thallium flux fluorescence. inhibition, % at 10 µM. 71% of 1,600 active. AID 651746;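 active = mean percent inhibition of the KCNQ2 thallium signal more than 5 SD above the buffer-only control wells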;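 also: KCNQ2 expressed in CHO cells; 0% = buffer control wells and 100% = XE-991 inhibitor control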
KCNQ1-KCNE1 inh: KCNQ1 inhibitor that also blocks human KCNQ1/KCNE1 channel. shares compounds with KCNQ1 block. 77% of 1,600 active. KCNQ1/KCNE1 cells, FluxOR thallium flux fluorescence. AID 652147. inhibition, % at 10 µM;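 active = mean percent inhibition of duplicate wells above the buffer-only control mean plus 3 SD of those controls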;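 also: 0% = buffer only wells and 100% = XE-991 inhibitor control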
The depositor's hits bear a star; i = inactive; . = no result given; + = active, no number.

SMILES | KCNQ1 pot | KCNK3 block | hERG rescue | KCNK9 inh | KCNQ1 block | Kir21 inh | KCNQ1 inh valid | CHO KCNQ1 ctr | KCNQ2 spec | KCNQ1-KCNE1 inh | others
Clc1ccc(-c2cc3ccccc3nc2N2CCCC2)cc1 | i | i | -9 | i | 12* | -0.48 | 130* | 0.4 | 83%* | 167%* | KCNQ1 APC inh=i
CNc1nc(Nc2ccc(C(C)=O)cc2)nc(OC(C(F)(F)F)C(F)(F)F)n1 | i | i | -6 | i | i | 0.64 | . | . | . | .
CCCCCNC(=O)c1cccc(S(=O)(=O)N2CC3(C)CC2CC(C)(C)C3)c1 (stereo unspecified) | i | i | -13 | i | 7* | 1.7 | 86* | 0.5 | i | 88%*
N#Cc1ccc(-c2ccc(Cl)cc2)nc1SCC(=O)c1cccc(Cl)c1 | i | i | -5 | i | i | 0.93 | . | . | . | .
CCOC(=O)CNC(=O)N(CCOC)CC1CCCN(C2Cc3ccccc3C2)C1 (stereo unspecified) | i | i | -9 | i | i | 2.2 | . | . | . | .
S=C(NCCc1cccc(Cl)c1)NCc1ccccc1 | i | i | -7 | i | 8* | -3.8 | 66* | 0.47 | i | 56%*
COc1cc(/C=C/C(=O)OCC(=O)c2c(N)n(C)c(=O)n(C)c2=O)ccc1OCC#N | i | i | -7 | i | i | 0.77 | . | . | . | .
Cc1cc2c(cc1C)NC(c1c(C)n(C)n(-c3ccccc3)c1=O)C1=C(CC(C)(C)CC1=O)N2 (stereo unspecified) | i | i | -21 | i | 15* | -4.7 | 0 | 0.48 | i | i
O=C(Nc1ccccc1)Nc1ccc(Cl)c(S(=O)(=O)N2CCOCC2)c1 | i | i | -20 | i | 11* | -0.06 | 0 | 0.56 | i | i
O=C1C=C(NC(=O)Nc2ccc(Cl)c(Cl)c2)CCC1 | i | i | -18 | i | 13* | 1 | 39* | 0.51 | i | i
OCCC1CN(Cc2nc3ccccc3[nH]2)CCN1C1CCCC1 (stereo unspecified) | i | i | -17 | i | i | 0 | . | . | . | .
CCc1ccc(C(=O)C(C)OC(=O)c2nc3nc(C)cc(C)n3n2)cc1 (stereo unspecified) | i | i | -12 | i | i | -0.16 | . | . | . | .
CCn1nc([N+](=O)[O-])c(C(C#N)c2nc3ccccc3n2C)c(Cl)c1=O (stereo unspecified) | i | i | -3 | i | i | -1.9 | . | . | . | .
Cc1sc2c(c1C)CN(CCN1CCOCC1)CN2C(=O)c1ccccc1 | i | i | -8 | i | 6* | -0.68 | 0 | 0.47 | i | 37%*
CCCn1c(=O)n(C)c(=O)c2c(SCC(=O)NC34CC5CC(CC(C5)C3)C4)nc(CC(C)C)nc21 | i | i | -19 | i | 8* | 0.13 | 136* | 0.32* | 88%* | 148%*
Cc1ccc(C(=O)CCC(=O)OCC(=O)N(C)c2c(N)n(Cc3ccccc3)c(=O)[nH]c2=O)cc1 | i | i | -6 | i | i | -0.67 | . | . | . | .
NC(=O)C1=C[C@@H](C2CCCCC2)C[C@@H](OCCCCO)O1 | i | i | -10 | i | i | 0.14 | . | . | . | .
CCOc1ccc(NC(=S)NCc2ccc3c(c2)OCO3)cc1 | i | i | -8 | i | 6* | 0.92 | 40* | 0.43 | 96%* | 38%*
Cc1ccc2cc(CN(CCN(C)C)C(=S)Nc3ccccc3)c(=O)[nH]c2c1C | i | i | 12* | i | 7* | 0.35 | 56* | 0.51 | i | 86%*
Cc1ccc(-c2nc3ccccc3nc2-c2ccccc2)cc1 | i | i | -5 | i | 15* | 0.04 | 88* | 0.41 | 108%* | 152%* | KCNQ1 APC inh=+
CCCCNC(=O)Cn1c(=O)oc2cc(S(=O)(=O)N3CC(C)CC(C)C3)ccc21 (stereo unspecified) | i | i | -12 | i | i | 0.03 | . | . | . | .
COc1ccc2cc3c(nc2c1)OCC3 | i | i | -2 | i | i | -0.08 | . | . | . | .
CC1CCN(c2oc(Cc3cccc4ccccc34)nc2C#N)CC1 | i | i | -8 | i | 8* | -0.01 | 99* | 0.39 | 101%* | 112%*
NC(=O)NCCN1CCN(c2ncc(C(F)(F)F)cc2Cl)CC1 | i | i | -2 | i | i | -1.5 | . | . | . | .
Cc1noc(C)c1C(=O)Nc1sc(C)c(-c2ccccc2)c1C#N | i | i | -13 | i | 9* | 0.03 | 107* | 0.42 | 81%* | 70%* | KCNQ1 APC inh=i
SMILES | KCNQ1 pot | KCNK3 block | hERG rescue | KCNK9 inh | KCNQ1 block | Kir21 inh | KCNQ1 inh valid | CHO KCNQ1 ctr | KCNQ2 spec | KCNQ1-KCNE1 inh | others
O=C1CCC(C(=O)N2CCc3c(Cl)cccc3C2)CN1CCCN1CCOCC1 (stereo unspecified) | i | i | -4 | i | i | 1.6 | . | . | . | .
O=C(OCc1ccccc1)c1ccc(NCc2cc(O)ccc2O)cc1 | . | i | . | . | . | . | . | . | . | .
CN1/C(=C\C=C2/SC(=S)N(CC(=O)O)C2=O)C(C)(C)c2ccccc21 | i | i | -44 | i | 24* | -14 | + | 0.044* | i | i
Clc1cccc(Cl)c1/C=C/c1nc2ccccc2[nH]1 | i | -8.8* | -19 | i | 14* | -0.48 | 121* | 0.46 | 93%* | 130%*
CCOC(=O)C1(CC2CC2)CCN(Cc2cnc(-c3ccccc3C)nc2)CC1 | i | i | -2 | i | 7* | 0.37 | 0 | 0.45 | 78%* | i
Nc1cc2c(cc1C(=O)c1ccc(Cl)cc1)OCCO2 | i | i | -13 | i | i | -0.45 | . | . | . | .
O=C(c1ccccc1)c1cccc(NC(=O)c2ccco2)c1 | i | i | -15 | i | i | -0.12 | . | . | . | .
CCOC(=O)c1cnc2oc3ccccc3n2c1=O | i | i | -2 | i | i | -0.35 | . | . | . | .
O=C(O)C[C@]1(C(=O)Nc2ccc(F)cc2)CC(/C=C/c2ccccc2)=NO1 | i | i | -5 | i | i | 0.38 | . | . | . | .
CC12CCC(=O)N1C(C(=O)Nc1cc(C(F)(F)F)ccc1N1CCCCC1)CS2 (stereo unspecified) | i | i | -19 | i | 7* | -0.29 | 46* | 0.41 | 103%* | 48%*

Screens from PubChem.
